Experimental data from ChEMBL document CHEMBL3608250, “Fragment-Based Discovery of Potent and Selective DDR1/2 Inhibitors” (ACS Med Chem Lett, 2015).
Numbering of substitutions follows the chain as printed. Active and inactive are the calls of the source. No cut-off for these calls is given here.

Legend:
[1] = target: Proto-oncogene tyrosine-protein kinase Src (Homo sapiens) (UniProt P12931); assay: Inhibition of c-Src (unknown origin) using biotinylated HER2 peptide as substrate at 100 uM by time resolved fluorescence method
[2] = target: T1, Discoidin domain-containing receptor 2 (Homo sapiens, UniProt Q16832); assay: Inhibition of DDR2 (unknown origin) after 1 hr by time resolved fluorescence method
T1 sequence (Q16832 whole entry): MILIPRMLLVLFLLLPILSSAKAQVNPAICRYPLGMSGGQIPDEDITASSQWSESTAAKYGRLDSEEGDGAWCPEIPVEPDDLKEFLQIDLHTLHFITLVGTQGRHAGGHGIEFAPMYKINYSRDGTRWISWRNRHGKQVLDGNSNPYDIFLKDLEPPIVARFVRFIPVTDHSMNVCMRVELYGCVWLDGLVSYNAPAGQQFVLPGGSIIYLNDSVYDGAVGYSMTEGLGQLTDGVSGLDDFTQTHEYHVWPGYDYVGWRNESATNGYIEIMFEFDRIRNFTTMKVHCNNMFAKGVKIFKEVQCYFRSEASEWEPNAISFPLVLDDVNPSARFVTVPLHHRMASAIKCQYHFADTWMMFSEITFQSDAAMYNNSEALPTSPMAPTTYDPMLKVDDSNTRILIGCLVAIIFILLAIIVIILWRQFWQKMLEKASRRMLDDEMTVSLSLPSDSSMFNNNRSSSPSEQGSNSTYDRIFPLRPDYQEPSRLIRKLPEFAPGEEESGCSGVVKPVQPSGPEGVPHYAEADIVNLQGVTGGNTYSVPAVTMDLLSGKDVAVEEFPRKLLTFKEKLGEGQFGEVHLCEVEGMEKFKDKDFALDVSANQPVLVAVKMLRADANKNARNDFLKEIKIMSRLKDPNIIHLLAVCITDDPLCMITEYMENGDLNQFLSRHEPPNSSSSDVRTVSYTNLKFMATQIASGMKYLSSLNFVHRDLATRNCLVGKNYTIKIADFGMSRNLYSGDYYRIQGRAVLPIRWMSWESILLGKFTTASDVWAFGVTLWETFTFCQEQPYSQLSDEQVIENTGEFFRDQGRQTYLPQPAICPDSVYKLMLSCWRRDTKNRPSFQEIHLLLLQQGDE

[3] = target: T2, Epithelial discoidin domain-containing receptor 1 (Homo sapiens, UniProt Q08345); assay: Inhibition of DDR1 (unknown origin) after 1 hr by time resolved fluorescence method
[4] = target: T3, Mast/stem cell growth factor receptor Kit (Homo sapiens, UniProt P10721); assay: Inhibition of c-Kit (unknown origin) using biotinylated HER2 peptide as substrate by time resolved fluorescence method
[5] = Volume of distribution at steady state in Balb/C mouse at 1 mg/kg, iv and 5 mg/kg, po; format: ADME, organism-based; conditions: in vivo, read-out: Vdss
[6] = Clearance in Balb/C mouse at 1 mg/kg, iv and 5 mg/kg, po; format: ADME, organism-based; conditions: in vivo
[7] = Half life in Balb/C mouse at 1 mg/kg, iv and 5 mg/kg, po; format: ADME, organism-based; conditions: in vivo
[8] = target: Proto-oncogene tyrosine-protein kinase Src (Homo sapiens) (UniProt P12931); assay: Inhibition of c-Src (unknown origin) using biotinylated HER2 peptide as substrate at 3 uM by time resolved fluorescence method
[9] = target: T4, Discoidin domain-containing receptor 2 (Homo sapiens) (UniProt Q16832); assay: Inhibition of collagen I-induced DDR2 (unknown origin) phosphorylation expressed in HEK293 cells at 0.1 to 1 uM after 16 hrs by Western blotting; format: cell-based
T4 sequence (whole entry): T1 sequence (Q16832 whole entry)
Procedure, shortened: (§1)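 HEK293 cells stably transfected with either wild-type DDR2 or the I638F mutant, giving DDR2 overexpression. Cells were left unstimulated or stimulated with collagen I and treated with compound. DDR2 tyrosine phosphorylation (pY) was read out by immunoblot.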

[10] = Antiproliferative activity against human HCC366 cells expressing DDR2 mutant after 72 hrs by alamar blue assay; format: functional, cell-based; conditions: HCC366, 72 h
[11] = target: T2, Epithelial discoidin domain-containing receptor 1; assay: Inhibition of DDR1 (unknown origin) at 0.0015 uM after 1 hr by time resolved fluorescence method
[12] = Antiproliferative activity against human NCI-H2286 cells expressing DDR2 mutant after 72 hrs by alamar blue assay; format: functional, cell-based; conditions: NCI-H2286, 72 h
[13] = tested on: T5, Discoidin domain-containing receptor 2 (Homo sapiens), Q16832 [I638F]; assay: Inhibition of collagen I-induced DDR2 I638F mutant (unknown origin) phosphorylation expressed in HEK293 cells at 0.1 to 1 uM after 16 hrs by Western blotting; format: cell-based; procedure, shortened: as §1
T5 sequence (whole entry): T1 sequence (Q16832 whole entry) with I638F

[14] = target: T1, Discoidin domain-containing receptor 2; assay: Inhibition of collagen I-induced DDR2 (unknown origin) phosphorylation expressed in HEK293 cells after 16 hrs by mesoscale discovery assay; format: cell-based
Procedure, shortened: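 HEK293 cells stably transfected to overexpress DDR2 (wild type or I638F mutant lines were generated), then stimulated with collagen I. Tyrosine-phosphorylated DDR2 was measured by MesoScale Discovery immunoassay and an EC50 was derived from the concentration–response.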

[15] = Oral bioavailability in Balb/C mouse at 5 mg/kg; format: ADME, organism-based; conditions: in vivo
[16] = target: T3, Mast/stem cell growth factor receptor Kit; conditions: 0.003 uM
[17] = target: Proto-oncogene tyrosine-protein kinase Src (Homo sapiens) (UniProt P12931); assay: Inhibition of c-Src (unknown origin) using biotinylated HER2 peptide as substrate at 10 uM by time resolved fluorescence method
[18] = target: T3, Mast/stem cell growth factor receptor Kit; assay: Inhibition of c-Kit (unknown origin) using biotinylated HER2 peptide as substrate at 10 uM by time resolved fluorescence method
[19] = target: T2, Epithelial discoidin domain-containing receptor 1; assay: Inhibition of DDR1 (unknown origin) at 0.005 uM after 1 hr by time resolved fluorescence method
[20] = target: T4, Discoidin domain-containing receptor 2 (Homo sapiens); assay: Inhibition of DDR2 (unknown origin) at 100 uM after 1 hr by time resolved fluorescence method
[21] = target: T3, Mast/stem cell growth factor receptor Kit; assay: Inhibition of c-Kit (unknown origin) using biotinylated HER2 peptide as substrate at 3 uM by time resolved fluorescence method

T3 sequence (P10721 whole entry): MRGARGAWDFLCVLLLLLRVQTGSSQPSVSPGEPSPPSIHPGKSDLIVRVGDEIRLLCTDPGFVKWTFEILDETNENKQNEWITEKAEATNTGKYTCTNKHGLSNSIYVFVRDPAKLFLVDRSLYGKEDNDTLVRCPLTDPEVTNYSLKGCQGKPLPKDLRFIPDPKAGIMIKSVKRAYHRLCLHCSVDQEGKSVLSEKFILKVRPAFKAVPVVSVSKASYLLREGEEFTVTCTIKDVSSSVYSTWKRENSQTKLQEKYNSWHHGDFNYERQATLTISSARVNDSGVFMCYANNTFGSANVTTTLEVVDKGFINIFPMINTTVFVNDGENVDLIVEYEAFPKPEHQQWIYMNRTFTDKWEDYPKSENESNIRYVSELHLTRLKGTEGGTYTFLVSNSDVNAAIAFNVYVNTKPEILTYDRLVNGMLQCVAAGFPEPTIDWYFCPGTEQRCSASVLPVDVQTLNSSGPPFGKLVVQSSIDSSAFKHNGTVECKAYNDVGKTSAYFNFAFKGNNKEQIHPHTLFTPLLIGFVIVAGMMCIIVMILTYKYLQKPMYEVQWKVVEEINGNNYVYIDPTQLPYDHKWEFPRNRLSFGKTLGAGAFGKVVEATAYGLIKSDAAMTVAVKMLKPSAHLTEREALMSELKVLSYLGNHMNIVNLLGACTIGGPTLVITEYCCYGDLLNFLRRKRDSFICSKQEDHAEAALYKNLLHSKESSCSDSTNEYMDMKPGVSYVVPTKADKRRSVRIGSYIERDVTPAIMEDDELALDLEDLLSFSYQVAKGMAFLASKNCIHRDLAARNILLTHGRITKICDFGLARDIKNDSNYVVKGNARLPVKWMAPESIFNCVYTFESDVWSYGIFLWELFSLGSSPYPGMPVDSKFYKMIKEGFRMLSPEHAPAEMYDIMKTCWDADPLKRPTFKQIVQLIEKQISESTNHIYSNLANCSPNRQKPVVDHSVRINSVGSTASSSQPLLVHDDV
Proto-oncogene tyrosine-protein kinase Src (Homo sapiens), sequence (P12931 2-536 limits assumed): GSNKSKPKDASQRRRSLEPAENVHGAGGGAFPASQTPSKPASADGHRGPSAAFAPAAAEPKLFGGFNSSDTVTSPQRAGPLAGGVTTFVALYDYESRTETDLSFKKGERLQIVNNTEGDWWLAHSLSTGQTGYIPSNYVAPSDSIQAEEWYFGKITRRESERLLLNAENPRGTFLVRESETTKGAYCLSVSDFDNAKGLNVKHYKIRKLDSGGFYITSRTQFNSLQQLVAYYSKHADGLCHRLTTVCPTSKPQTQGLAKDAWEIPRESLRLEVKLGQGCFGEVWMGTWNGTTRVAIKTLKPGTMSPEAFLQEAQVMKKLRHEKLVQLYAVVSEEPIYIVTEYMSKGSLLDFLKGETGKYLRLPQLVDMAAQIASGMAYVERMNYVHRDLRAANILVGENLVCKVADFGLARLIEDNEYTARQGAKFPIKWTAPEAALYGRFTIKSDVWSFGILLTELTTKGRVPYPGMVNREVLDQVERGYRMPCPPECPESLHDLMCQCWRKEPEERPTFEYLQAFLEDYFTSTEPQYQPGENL
T2 sequence (Q08345 whole entry, the tested form may be a part): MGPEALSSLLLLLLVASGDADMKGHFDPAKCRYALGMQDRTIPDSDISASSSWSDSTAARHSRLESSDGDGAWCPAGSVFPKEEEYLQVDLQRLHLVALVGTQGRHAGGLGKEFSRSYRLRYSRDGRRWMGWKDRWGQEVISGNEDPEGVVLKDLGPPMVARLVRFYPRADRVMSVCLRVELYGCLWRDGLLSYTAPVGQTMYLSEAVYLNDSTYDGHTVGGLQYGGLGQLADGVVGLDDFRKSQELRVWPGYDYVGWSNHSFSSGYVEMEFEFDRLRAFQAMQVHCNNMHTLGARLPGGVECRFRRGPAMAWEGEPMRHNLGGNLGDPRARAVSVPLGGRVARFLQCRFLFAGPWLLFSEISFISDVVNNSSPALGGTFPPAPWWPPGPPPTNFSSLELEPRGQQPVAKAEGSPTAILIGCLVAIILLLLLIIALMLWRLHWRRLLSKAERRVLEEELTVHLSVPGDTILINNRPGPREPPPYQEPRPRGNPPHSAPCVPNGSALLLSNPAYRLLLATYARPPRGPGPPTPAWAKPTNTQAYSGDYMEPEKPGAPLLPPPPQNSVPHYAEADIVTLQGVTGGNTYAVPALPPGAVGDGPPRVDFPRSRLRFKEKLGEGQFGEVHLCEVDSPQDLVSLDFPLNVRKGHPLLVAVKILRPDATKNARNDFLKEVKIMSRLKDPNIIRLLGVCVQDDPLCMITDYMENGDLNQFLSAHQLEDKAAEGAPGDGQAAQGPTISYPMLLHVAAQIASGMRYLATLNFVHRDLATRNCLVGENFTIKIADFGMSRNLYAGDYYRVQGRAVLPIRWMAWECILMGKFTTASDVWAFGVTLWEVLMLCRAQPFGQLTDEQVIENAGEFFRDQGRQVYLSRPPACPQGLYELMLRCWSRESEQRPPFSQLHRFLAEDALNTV

SMILES: O=C(NCc1cccc(NC(=O)c2cnc3ccccn23)c1)Nc1ccccc1
- inhibition [1]: 63%
- IC50 [2]: 280 nM
- IC50 [3]: 150 nM
- IC50 [4]: 180 nM

SMILES: Cc1ccc(CNC(=O)Nc2cccc(F)c2)cc1NC(=O)c1cnc2ccccn12
- Vd [5]: 0.42 L/kg
- clearance [6]: 7.65 mL/min/kg
- half-life [7]: 49.8 min
- inhibition [8]: 40%
- inhibition [9]: Active
- IC50 [10]: > 10000 nM
- inhibition [11]: 54%
- IC50 [2]: 3.3 nM
- IC50 [12]: > 10000 nM
- inhibition [13]: Active
- EC50 [14]: 8.7 nM
- IC50 [4]: 19 nM
- bioavailability [15]: 62%

SMILES: CN1CCN(CCOc2cc(OC3CCOCC3)c3c(Nc4c(Cl)ccc5c4OCO5)ncnc3c2)CC1
- inhibition [9]: Active
- inhibition [13]: Active

SMILES: Cc1nc(Nc2ncc(C(=O)Nc3c(C)cccc3Cl)s2)cc(N2CCN(CCO)CC2)n1 [DASATINIB]
- inhibition [16]: 90%
- IC50 [10]: 29 nM
- inhibition [11]: 40%
- IC50 [12]: 32 nM

SMILES: Cc1ccc([C@H](C)NC(=O)Nc2ccccc2)cc1NC(=O)c1cnc2ccccn12
- IC50 [2]: 8.1 nM
- IC50 [3]: 6 nM
- IC50 [4]: 310 nM
- inhibition [17]: 4%

SMILES: Cc1cn(-c2cc(NC(=O)c3ccc(C)c(Nc4nccc(-c5cccnc5)n4)c3)cc(C(F)(F)F)c2)cn1 [NILOTINIB]
- inhibition [9]: Active
- IC50 [12]: 1800 nM
- inhibition [13]: Active

SMILES: Cc1ccc([C@@H](C)NC(=O)Nc2ccccc2)cc1NC(=O)c1cnc2ccccn12
- IC50 [2]: 1300 nM
- IC50 [3]: 1500 nM
- inhibition [18]: 47%

SMILES: Cc1ccc([C@H](C)Nc2nc3cc(F)ccc3o2)cc1NC(=O)c1cnc2ccccn12
- Vd [5]: 1.9 L/kg
- clearance [6]: 16.6 mL/min/kg
- half-life [7]: 108 min
- IC50 [2]: 6.1 nM
- inhibition [19]: 59%
- IC50 [4]: 160 nM
- inhibition [17]: 52%
- bioavailability [15]: 97%

SMILES: Cc1ccc(CNC(=O)Nc2ccccc2)cc1NC(=O)c1cnc2ccccn12
- IC50 [2]: 8.2 nM
- IC50 [4]: 9.8 nM
- inhibition [17]: 54%

SMILES: O=C(NCc1cccnc1)Nc1ccccc1Cl
- inhibition [20]: 32%
- IC50 [3]: > 100000 nM

SMILES: Cc1ccc([C@H](C)NC(=O)c2cccc(C(F)(F)F)c2)cc1NC(=O)c1cnc2ccccn12
- Vd [5]: 0.31 L/kg
- clearance [6]: 2.99 mL/min/kg
- half-life [7]: 84 min
- inhibition [11]: 44%
- IC50 [2]: 5.8 nM
- inhibition [21]: 49%
- inhibition [17]: 48%
- bioavailability [15]: 55%

SMILES: Cc1ccc([C@H](C)NC(=O)Nc2cccc(F)c2)cc1NC(=O)c1cnc2ccccn12
- inhibition [11]: 54%
- IC50 [2]: 4.5 nM
- IC50 [4]: 140 nM
- inhibition [17]: 22%
